This is an account of results in PubChem BioAssay AID623993 (Broad Institute, 2012).

For this assay, the target named is PvdQ acyl-homoserine lactone acylase (Pseudomonas aeruginosa LESB58). In words: inhibition of P. aeruginosa PvdQ enzyme – biochemical, 4-MU laurate fluorescence, dry powder, set 4, dose response (AID 623993). Conditions: purified PvdQ, 4-MU laurate hydrolysis fluorescence; for activity change, negative = inhibition: at 19.5 µM (top of the series). A digest of the protocol:
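Detection: Fluorescence, ex 303–367 nm, em 440–460 nm | Assay system: Purified Pseudomonas aeruginosa PvdQ acylase enzyme | Amount: PvdQ enzyme at 0.02 µM final | Incubation: 30 min enzyme–compound preincubation, then 60 min substrate reaction, room temperature | Reagent: 4-MU laurate substrate, 0.8 mM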

Active and inactive are the calls of the source.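 Rule for the calls: active = inhibitor whose fitted half-maximal dose is at most twice the top valid tested dose; inconclusive = flat curve with partial inhibition, or poor fit; inactive = signal rising, flat near zero, or weaker potency.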

With `Clc1ccc(C(c2cccc(Cl)n2)c2nn[nH]n2)cc1` (stereo not given), the “activity change, negative = inhibition” value is “inactive”. Take `N#CC(c1ccc(Cl)cc1)c1cccc(Cl)n1` (stereo not given): the AC50 (as a rule, the concentration at which the activity in the assay is half-maximal) is 49.1 nM. Same read-out and setting: to `CCCCC(C#N)c1ccc(F)cc1` (stereo not given) belongs 412 nM.

With `COCCOCCC(C#N)c1ccc(F)cc1` (stereo not given), the AC50 was 177 nM. Turning to `N#CC1c2ccc(Cl)cc2CCc2cccnc21` (stereo not given), the AC50 is 3510 nM.

Turning to `N#CC(c1cccc(Cl)n1)c1ccc(Cl)cc1F` (stereo not given), the AC50 is 7.66 nM. Still for that read-out and setting: the value for `N#Cc1cccc(C(C#N)c2ccc(F)cc2)n1` (stereo not given) was 140 nM.

On to `N#CC(c1ccc(Cl)cc1)N1CCCC1` (stereo not given), for which the AC50 was 786 nM. Still for that read-out and setting: to `N#CC(c1ccc(F)cc1)c1cccc(Cl)n1` (stereo not given) belongs 108 nM. With `N#CC(c1ccc(Cl)cc1)c1cccc(C(F)(F)F)n1` (stereo not given), the concentration at half-maximal activity (AC50) was 23.6 nM. On the same count and under the same terms, the value for `COCCC(C#N)c1ccc(F)cc1` (stereo not given) was 530 nM; that for `CCCCC(C#N)c1ccc(Cl)cn1` (stereo not given) was 1630 nM; that for `CN(C)CCCC(C#N)c1ccc(Cl)cc1` (stereo not given) was 14500 nM. As for `N#CC(c1ccc(C(F)(F)F)c(Cl)n1)c1ccccc1OC(F)(F)F` (stereo not given), the concentration at half-maximal activity (AC50) was 15200 nM. For the molecule `CCCCC(c1ccc(Cl)cc1)c1nn[nH]n1` (stereo not given), the half-maximal activity concentration (AC50) is 3530 nM. Same read-out and setting: to `CN(C)CCCC(C#N)c1ccc(F)cc1` (stereo not given) belongs 273 nM. Still for that read-out and setting: the value for `COCCOCCC(C#N)c1ccc(Cl)cc1` (stereo not given) was 7070 nM. Turning to `COCCNC(C#N)c1ccc(Cl)cc1` (stereo not given), the “activity change, negative = inhibition” value is “inactive”. `N#CC(c1ccc(Cl)cc1)c1ncccc1Cl` (stereo not given): the concentration at half-maximal activity (AC50) was 3.01 nM. As for `N#CC(c1cccc(C(F)(F)F)n1)c1ccc(Cl)cc1F` (stereo not given), the half-maximal activity concentration (AC50) is less than 3 nM.

Take `N#CC(c1ccc(Cl)cc1)c1ccccn1` (stereo not given): the AC50 is 212 nM. Same read-out and setting: to `N#CC(c1ccc(F)cc1)c1cccc(C(F)(F)F)n1` (stereo not given) belongs less than 3 nM; to `COCCC(C#N)c1ccc(Cl)cc1` (stereo not given), 3470 nM; to `CCCCC(C#N)c1ccc(Cl)cc1` (stereo not given), 412 nM. As for `CCCCC(C#N)c1ccccn1` (stereo not given), the “activity change, negative = inhibition” value is “inactive”.
